Results published in ChEMBL document CHEMBL1155262, “A new class of anticonvulsants possessing 6 Hz activity: 3,4-dialkyloxy thiophene bishydrazones” (Eur J Med Chem, 2009).
Active and inactive are the calls of the source. The rule behind the calls is not given here.

Columns and labels:
Mus musculus [1] = assay: Anticonvulsant activity in mouse CF1 albino assessed as inhibition of maximal electric shock-induced seizure at 300 mg/kg, ip after 0.5 hrs; assay type: functional, organism-based; set-up: dose 300 mg/kg
Procedure, shortened: (§1)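 Male CF-1 albino mice (18–25 g); compound suspended in 0.5% methyl cellulose/water or PEG 200, given i.p. at 30, 100 and 300 mg/kg (0.01 mL/g). Tested 0.5 or 4 h after dosing. Protection = abolition of hind limb tonic extensor component of MES seizure.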

Mus musculus [2] = assay: Anticonvulsant activity in mouse CF1 albino assessed as inhibition of subcutaneous metrazole-induced seizure at 300 mg/kg, ip after 4 hrs; assay type: functional, organism-based; set-up: dose 300 mg/kg
Mus musculus [3] = assay: Neurotoxicity against ip dosed mouse CF1 albino assessed as minimal motor impairment after 0.5 hrs by rotord test; assay type: toxicity, organism-based; settings: in vivo
Procedure, shortened: (§2)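 Rotorod minimal motor impairment in male CF-1 albino mice (18–25 g) after i.p. dosing at 30, 100 or 300 mg/kg in 0.5% methyl cellulose/water or PEG 200. Mice placed on a rod rotating at 6 rpm at 0.5 or 4 h. Value is minimum dose causing impairment in at least one mouse.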

Mus musculus [4] = assay: Anticonvulsant activity in mouse CF1 albino assessed as inhibition of maximal electric shock-induced seizure at 300 mg/kg, ip after 4 hrs; assay type: functional, organism-based; set-up: dose 300 mg/kg; procedure, shortened: as §1
Mus musculus [5] = assay: Anticonvulsant activity in mouse CF1 albino assessed as inhibition of subcutaneous metrazole-induced seizure at 300 mg/kg, ip after 0.5 hrs; assay type: functional, organism-based; set-up: dose 300 mg/kg
Mus musculus [6] = assay: Neurotoxicity against mouse CF1 albino assessed as minimal motor impairment at 300 mg/kg, ip after 4 hrs by rotord test; assay type: toxicity, organism-based; set-up: dose 300 mg/kg, route intraperitoneal; settings: in vivo; procedure, shortened: as §2
Mus musculus [7] = assay: Anticonvulsant activity in ip dosed mouse CF1 albino assessed as inhibition of maximal electric shock-induced seizure after 4 hrs; assay type: functional; procedure, shortened: as §1
Mus musculus [8] = assay: Neurotoxicity against mouse CF1 albino assessed as minimal motor impairment at 300 mg/kg, ip after 0.5 hrs by rotord test; assay type: toxicity, organism-based; set-up: dose 300 mg/kg, route intraperitoneal; settings: in vivo; procedure, shortened: as §2
Mus musculus [9] = assay: Neurotoxicity against ip dosed mouse CF1 albino assessed as minimal motor impairment after 4 hrs by rotord test; assay type: toxicity, organism-based; settings: in vivo; procedure, shortened: as §2
Mus musculus [10] = assay: Anticonvulsant activity in mouse CF1 albino assessed as inhibition of minimal electric shock-induced seizure at 100 mg/kg, ip after 1 hr; assay type: functional, organism-based; set-up: dose 100 mg/kg
Procedure, shortened: (§3)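 6 Hz psychomotor seizure model in male CF-1 albino mice dosed i.p. Four mice per time point (0.25, 0.5, 1, 2, 4 h) received corneal-electrode current of 32 mA for 3 s. Untreated mice show a minimal clonic phase followed by stereotyped automatistic behaviour. Results given as number protected out of 4.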

Mus musculus [11] = assay: Anticonvulsant activity in mouse CF1 albino assessed as inhibition of minimal electric shock-induced seizure at 100 mg/kg, ip after 2 hrs; assay type: functional, organism-based; set-up: dose 100 mg/kg; procedure, shortened: as §3
Mus musculus [12] = assay: Anticonvulsant activity in mouse CF1 albino assessed as inhibition of minimal electric shock-induced seizure at 100 mg/kg, ip after 4 hrs; assay type: functional, organism-based; set-up: dose 100 mg/kg; procedure, shortened: as §3
Mus musculus [13] = assay: Anticonvulsant activity in mouse CF1 albino assessed as inhibition of minimal electric shock-induced seizure at 100 mg/kg, ip after 0.25 hrs; assay type: functional, organism-based; set-up: dose 100 mg/kg; procedure, shortened: as §3
Mus musculus [14] = assay: Anticonvulsant activity in ip dosed mouse CF1 albino assessed as inhibition of subcutaneous metrazole-induced seizure after 4 hrs; assay type: functional
Mus musculus [15] = assay: Anticonvulsant activity in ip dosed mouse CF1 albino assessed as inhibition of subcutaneous metrazole-induced seizure after 0.5 hrs; assay type: functional
Mus musculus [16] = assay: Anticonvulsant activity in mouse CF1 albino assessed as inhibition of minimal electric shock-induced seizure at 50 mg/kg, ip after 0.25 hrs; assay type: functional, organism-based; set-up: dose 50 mg/kg; procedure, shortened: as §3
Mus musculus [17] = assay: Anticonvulsant activity in mouse CF1 albino assessed as inhibition of minimal electric shock-induced seizure at 50 mg/kg, ip after 1 hr; assay type: functional, organism-based; set-up: dose 50 mg/kg; procedure, shortened: as §3
Mus musculus [18] = assay: Anticonvulsant activity in mouse CF1 albino assessed as inhibition of minimal electric shock-induced seizure at 50 mg/kg, ip after 4 hrs; assay type: functional, organism-based; set-up: dose 50 mg/kg; procedure, shortened: as §3
Mus musculus [19] = assay: Anticonvulsant activity in mouse CF1 albino assessed as inhibition of minimal electric shock-induced seizure at 50 mg/kg, ip after 2 hrs; assay type: functional, organism-based; set-up: dose 50 mg/kg; procedure, shortened: as §3
Mus musculus [20] = assay: Anticonvulsant activity in mouse CF1 albino assessed as inhibition of minimal electric shock-induced seizure at 50 mg/kg, ip after 0.5 hrs; assay type: functional, organism-based; set-up: dose 50 mg/kg; procedure, shortened: as §3
Mus musculus [21] = assay: Anticonvulsant activity in mouse CF1 albino assessed as inhibition of minimal electric shock-induced seizure at 30 mg/kg, ip after 0.25 hrs; assay type: functional, organism-based; set-up: dose 30 mg/kg; procedure, shortened: as §3
Mus musculus [22] = assay: Anticonvulsant activity in mouse CF1 albino assessed as inhibition of minimal electric shock-induced seizure at 30 mg/kg, ip after 2 hrs; assay type: functional, organism-based; set-up: dose 30 mg/kg; procedure, shortened: as §3
Mus musculus [23] = assay: Anticonvulsant activity in mouse CF1 albino assessed as inhibition of minimal electric shock-induced seizure at 30 mg/kg, ip after 4 hrs; assay type: functional, organism-based; set-up: dose 30 mg/kg; procedure, shortened: as §3
Mus musculus [24] = assay: Anticonvulsant activity in mouse CF1 albino assessed as inhibition of minimal electric shock-induced seizure at 30 mg/kg, ip after 1 hr; assay type: functional, organism-based; set-up: dose 30 mg/kg; procedure, shortened: as §3
Mus musculus [25] = assay: Anticonvulsant activity in mouse CF1 albino assessed as inhibition of minimal electric shock-induced seizure at 30 mg/kg, ip after 0.5 hrs; assay type: functional, organism-based; set-up: dose 30 mg/kg; procedure, shortened: as §3

## CCCOc1c(C(=O)N/N=C/c2ccc([N+](=O)[O-])cc2)sc(C(=O)N/N=C/c2ccc([N+](=O)[O-])cc2)c1OCCC
Mus musculus [1]
  Activity: inactive
Mus musculus [2]
  Activity: inactive
Mus musculus [3]
  Activity: 100 mg/kg
Mus musculus [4]
  Activity: inactive
Mus musculus [5]
  Activity: inactive
Mus musculus [6]
  Activity: Not Active

## CCCOc1c(C(=O)N/N=C/c2ccccc2OC)sc(C(=O)N/N=C/c2ccccc2OC)c1OCCC
Mus musculus [1]
  Activity: inactive
Mus musculus [2]
  Activity: inactive
Mus musculus [3]
  Activity: 100 mg/kg
Mus musculus [4]
  Activity: inactive
Mus musculus [5]
  Activity: inactive
Mus musculus [6]
  Activity: Not Active

## C/C(=N\NC(=O)c1sc(C(=O)N/N=C(\C)c2cccs2)c(OCc2ccccc2)c1OCc1ccccc1)c1cccs1
Mus musculus [1]
  Activity: inactive
Mus musculus [7]
  Activity: 300 mg/kg
Mus musculus [2]
  Activity: inactive
Mus musculus [8]
  Activity: Not Active
Mus musculus [5]
  Activity: inactive
Mus musculus [6]
  Activity: Not Active

## CCCOc1c(C(=O)N/N=C2/C(=O)Nc3ccccc32)sc(C(=O)N/N=C2/C(=O)Nc3ccccc32)c1OCCC
Mus musculus [9]
  Activity: 300 mg/kg
Mus musculus [1]
  Activity: inactive
Mus musculus [7]
  Activity: 300 mg/kg
Mus musculus [10]
  Activity: inactive
Mus musculus [2]
  Activity: inactive
Mus musculus [3]
  Activity: 100 mg/kg
Mus musculus [11]
  Activity: inactive
Mus musculus [12]
  Activity: inactive
Mus musculus [5]
  Activity: inactive

## CCCOc1c(C(=O)N/N=C/c2ccccc2O)sc(C(=O)N/N=C/c2ccccc2O)c1OCCC
Mus musculus [13]
  Activity: inactive
Mus musculus [1]
  Activity: inactive
Mus musculus [14]
  Activity: 300 mg/kg
Mus musculus [8]
  Activity: Not Active
Mus musculus [11]
  Activity: inactive
Mus musculus [4]
  Activity: inactive
Mus musculus [12]
  Activity: inactive
Mus musculus [5]
  Activity: inactive
Mus musculus [6]
  Activity: Not Active

## CCCOc1c(C(=O)N/N=C(/C)c2ccsc2)sc(C(=O)N/N=C(/C)c2ccsc2)c1OCCC
Mus musculus [13]
  Activity: inactive
Mus musculus [12]
  Activity: inactive

## CCCOc1c(C(=O)N/N=C/c2cc([N+](=O)[O-])ccc2Br)sc(C(=O)N/N=C/c2cc([N+](=O)[O-])ccc2Br)c1OCCC
Mus musculus [1]
  Activity: inactive
Mus musculus [2]
  Activity: inactive
Mus musculus [3]
  Activity: 300 mg/kg
Mus musculus [4]
  Activity: inactive
Mus musculus [5]
  Activity: inactive
Mus musculus [6]
  Activity: Not Active

## COc1cc(/C=N/NC(=O)c2sc(C(=O)N/N=C/c3cc(OC)c(OC)c(OC)c3)c3c2OCCO3)cc(OC)c1OC
Mus musculus [1]
  Activity: inactive
Mus musculus [2]
  Activity: inactive
Mus musculus [3]
  Activity: 300 mg/kg
Mus musculus [4]
  Activity: inactive
Mus musculus [5]
  Activity: inactive
Mus musculus [6]
  Activity: Not Active

## CCCOc1c(C(=O)NN)sc(C(=O)NN)c1OCCC
Mus musculus [1]
  Activity: inactive
Mus musculus [2]
  Activity: inactive
Mus musculus [3]
  Activity: 100 mg/kg
Mus musculus [4]
  Activity: inactive
Mus musculus [5]
  Activity: inactive
Mus musculus [6]
  Activity: Not Active

## CCCCCCCOc1c(C(=O)N/N=C/c2ccccc2)sc(C(=O)N/N=C/c2ccccc2)c1OCCCCCCC
Mus musculus [1]
  Activity: inactive
Mus musculus [15]
  Activity: 300 mg/kg
Mus musculus [2]
  Activity: inactive
Mus musculus [16]
  Activity: inactive
Mus musculus [17]
  Activity: inactive
Mus musculus [8]
  Activity: Not Active
Mus musculus [18]
  Activity: inactive
Mus musculus [4]
  Activity: inactive
Mus musculus [19]
  Activity: inactive
Mus musculus [12]
  Activity: inactive
Mus musculus [6]
  Activity: Not Active
Mus musculus [20]
  Activity: inactive

## CCCCCCCOc1c(C(=O)N/N=C(\C)c2cccs2)sc(C(=O)N/N=C(\C)c2cccs2)c1OCCCCCCC
Mus musculus [21]
  Activity: inactive
Mus musculus [10]
  Activity: inactive
Mus musculus [22]
  Activity: inactive
Mus musculus [23]
  Activity: inactive
Mus musculus [24]
  Activity: inactive
Mus musculus [25]
  Activity: inactive

## CCCOc1c(C(=O)N/N=C(/C)c2ccsc2Br)sc(C(=O)N/N=C(/C)c2ccsc2Br)c1OCCC
Mus musculus [13]
  Activity: inactive
Mus musculus [11]
  Activity: inactive
Mus musculus [12]
  Activity: inactive
